# Active and inactive are the calls of the source. No cut-off for these calls is given here.
# Assays:
# [1] = Half life in CD1 mouse at 5 mg/kg, iv after 24 hrs by LC-MS/MS analysis; assay type: ADME, organism-based; details: in vivo
# In short: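 Male CD-1 mice, fasted overnight, 3 per route; compound in PBS with 5% DMSO, iv bolus 5 mg/kg or oral gavage 20 mg/kg. Blood sampled at 5, 15, 30 min and 1–24 h. Plasma protein-precipitated with acetonitrile plus internal standard, quantified by LC-MS/MS (MRM). AUC by linear trapezoidal method; parameters by non-compartmental analysis.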
# Histone deacetylase 8 = Histone deacetylase 8 (Homo sapiens, UniProt Q9BY41); assay: Inhibition of recombinant full length human C-terminal His-tagged HDAC8 expressed in baculovirus infected Sf9 cells using Boc-Lys (trifluoroacetyl)-AMC as substrate preincubated for 1 hr followed by substrate addition and measured after 2 hrs by fluorescence based micro plate reader analysis
# Chain of Histone deacetylase 8 (Q9BY41 whole entry): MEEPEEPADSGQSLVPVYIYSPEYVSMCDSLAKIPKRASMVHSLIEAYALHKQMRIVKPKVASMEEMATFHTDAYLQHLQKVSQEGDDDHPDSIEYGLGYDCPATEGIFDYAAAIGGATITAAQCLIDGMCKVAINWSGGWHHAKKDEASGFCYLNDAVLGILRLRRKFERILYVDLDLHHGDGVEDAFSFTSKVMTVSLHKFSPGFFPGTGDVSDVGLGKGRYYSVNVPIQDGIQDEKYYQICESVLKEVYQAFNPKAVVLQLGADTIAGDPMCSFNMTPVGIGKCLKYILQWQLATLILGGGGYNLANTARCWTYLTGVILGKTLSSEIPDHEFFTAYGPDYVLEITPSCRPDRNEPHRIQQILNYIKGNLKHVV
# In short: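 Recombinant HDAC8 preincubated with test agent at 30 °C for 1 h. Boc-Lys(trifluoroacetyl)-AMC added (final 50 μM), 2 h at 30 °C. Stopped with trypsin/TSA developer for 30 min; fluorescence read at 360/460 nm. Inhibition relative to control wells; IC50 by variable-slope fit.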
# Histone deacetylase 4 = Histone deacetylase 4 (Homo sapiens, UniProt P56524); assay: Inhibition of recombinant human HDAC4 using Boc-Lys (trifluoroacetyl)-AMC as substrate preincubated for 1 hr followed by substrate addition and measured after 2 hrs by fluorescence based micro plate reader analysis
# Chain of Histone deacetylase 4 (P56524 whole entry): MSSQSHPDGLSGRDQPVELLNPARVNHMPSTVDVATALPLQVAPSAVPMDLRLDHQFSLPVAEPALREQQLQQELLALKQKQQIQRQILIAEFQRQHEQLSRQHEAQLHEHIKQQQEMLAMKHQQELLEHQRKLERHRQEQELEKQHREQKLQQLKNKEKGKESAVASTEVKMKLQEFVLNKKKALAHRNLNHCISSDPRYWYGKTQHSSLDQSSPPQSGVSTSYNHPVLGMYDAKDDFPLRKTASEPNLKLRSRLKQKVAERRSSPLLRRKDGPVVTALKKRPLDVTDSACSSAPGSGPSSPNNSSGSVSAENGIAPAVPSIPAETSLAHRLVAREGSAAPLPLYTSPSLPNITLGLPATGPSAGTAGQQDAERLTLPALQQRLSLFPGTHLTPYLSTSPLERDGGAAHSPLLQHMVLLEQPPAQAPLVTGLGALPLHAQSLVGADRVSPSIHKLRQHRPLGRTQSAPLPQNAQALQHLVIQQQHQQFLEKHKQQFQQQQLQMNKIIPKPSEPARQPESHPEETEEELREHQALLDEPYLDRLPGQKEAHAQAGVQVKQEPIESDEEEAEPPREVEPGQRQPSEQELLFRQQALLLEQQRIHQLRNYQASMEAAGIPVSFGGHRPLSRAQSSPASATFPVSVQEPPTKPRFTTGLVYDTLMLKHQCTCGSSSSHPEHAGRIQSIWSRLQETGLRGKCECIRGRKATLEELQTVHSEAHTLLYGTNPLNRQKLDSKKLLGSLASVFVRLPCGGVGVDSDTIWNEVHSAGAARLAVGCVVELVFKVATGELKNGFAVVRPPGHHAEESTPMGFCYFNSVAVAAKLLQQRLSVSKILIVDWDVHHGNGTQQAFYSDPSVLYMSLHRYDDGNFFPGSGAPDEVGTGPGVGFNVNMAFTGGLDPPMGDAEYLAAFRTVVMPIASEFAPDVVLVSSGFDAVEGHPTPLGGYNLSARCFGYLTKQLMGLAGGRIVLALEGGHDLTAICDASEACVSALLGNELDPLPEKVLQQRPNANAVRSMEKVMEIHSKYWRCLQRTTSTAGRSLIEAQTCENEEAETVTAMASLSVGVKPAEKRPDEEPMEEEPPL
# In short: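 Recombinant enzyme was preincubated with serially varied inhibitor for 1 h at 30 °C. Boc-Lys(trifluoroacetyl)-AMC was then added to a final 50 μM and incubated 2 h at 30 °C. The reaction was stopped with developer containing trypsin and TSA, and fluorescence (ex 360/em 460 nm) was read 30 min later. Inhibition was taken relative to control wells and fitted to a variable-slope log(inhibitor) curve. Values are the mean of at least three experiments.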
# [2] = target: Matrix metalloproteinase-9 (Homo sapiens) (UniProt P14780); assay: Inhibition of MMP-9 (unknown origin) at 10 to 50 uM incubated for 10 to 15 mins and measured after 2 hrs by fluorescence based assay
# Chain of Matrix metalloproteinase-9 (Homo sapiens) (P14780 whole entry): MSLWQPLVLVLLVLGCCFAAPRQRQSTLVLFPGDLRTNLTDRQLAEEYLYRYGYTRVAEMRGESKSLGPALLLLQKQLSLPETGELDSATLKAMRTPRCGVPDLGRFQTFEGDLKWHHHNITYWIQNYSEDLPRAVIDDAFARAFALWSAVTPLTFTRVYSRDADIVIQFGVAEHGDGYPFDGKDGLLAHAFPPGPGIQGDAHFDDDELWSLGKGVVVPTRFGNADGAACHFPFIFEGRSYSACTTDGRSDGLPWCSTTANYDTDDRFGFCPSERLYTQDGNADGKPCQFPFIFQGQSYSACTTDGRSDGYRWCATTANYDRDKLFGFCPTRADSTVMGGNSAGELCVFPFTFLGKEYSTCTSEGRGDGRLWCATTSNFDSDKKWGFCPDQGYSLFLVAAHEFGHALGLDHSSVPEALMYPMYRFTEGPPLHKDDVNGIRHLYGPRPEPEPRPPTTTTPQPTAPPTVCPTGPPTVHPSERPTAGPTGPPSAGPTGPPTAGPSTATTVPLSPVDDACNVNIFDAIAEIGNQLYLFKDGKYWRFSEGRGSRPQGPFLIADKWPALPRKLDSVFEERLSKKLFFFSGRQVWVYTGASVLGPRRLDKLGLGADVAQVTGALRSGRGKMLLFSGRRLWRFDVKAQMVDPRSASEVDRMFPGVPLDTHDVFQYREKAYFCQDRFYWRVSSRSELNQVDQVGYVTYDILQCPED
# In short: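 MMP-2/MMP-9 in activation buffer with test agent (final 50 and 10 μM), 10–15 min incubation, then fluorogenic substrate added. Incubated 2 h at 37 °C; fluorescence read at 320/405 nm. Kit MMP inhibitor was the positive control.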
# HL-60(TB) = assay: Antiproliferative activity against human HL-60(TB) cells assessed as reduction in cell viability after 48 hrs by CellTiter-Blue assay; assay type: functional; details: HL-60, 48 h, read-out: LC50 (the source's name)
# In short: (§1)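 Cells grown in RPMI1640 with 10% FBS at 37 °C, 5% CO₂. 5,000–10,000 cells/well were pre-incubated overnight, and a time-zero CellTiter-Blue read was taken. Six 10-fold dilutions (top final 10 μM) were applied for 48 h, followed by 0.125 mg/mL CellTiter-Blue for 2–4 h. Resorufin fluorescence was read at ex 560/em 590 nm. […] Triplicates.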
# HOP-62 = assay: Antiproliferative activity against human HOP62 cells assessed as reduction in cell viability after 48 hrs by CellTiter-Blue assay; assay type: functional; details: HOP-62, 48 h, read-out: LC50 (the source's name); in short: as §1
# HT-29 = assay: Antiproliferative activity against human HT-29 cells assessed as reduction in cell viability after 48 hrs by CellTiter-Blue assay; assay type: functional; details: HT-29, 48 h, read-out: LC50 (the source's name); in short: as §1
# SNB-19 = assay: Antiproliferative activity against human SNB19 cells assessed as reduction in cell viability after 48 hrs by CellTiter-Blue assay; assay type: functional; details: SNB-19, 48 h, read-out: LC50 (the source's name); in short: as §1
# SNB-75 = assay: Antiproliferative activity against human SNB75 cells assessed as reduction in cell viability after 48 hrs by CellTiter-Blue assay; assay type: functional; details: SNB-75, 48 h, read-out: LC50 (the source's name)
# In short: (§2)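 NCI-60 panel lines grown in RPMI1640 with 10% FBS at 37 °C, 5% CO₂. Seeded at 5,000–10,000 cells/well and pre-incubated overnight. Exposed for 48 h to six 10-fold dilutions (top final 10 μM), with a time-zero plate read at dosing. CellTiter-Blue (0.125 mg/mL) for 2–4 h, fluorescence 560/590 nm, triplicate curves.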
# UACC-62 = assay: Antiproliferative activity against human UACC62 cells assessed as reduction in cell viability after 48 hrs by CellTiter-Blue assay; assay type: functional; details: UACC-62, 48 h, read-out: LC50 (the source's name); in short: as §2
# OVCAR-3 = assay: Antiproliferative activity against human OVCAR3 cells assessed as reduction in cell viability after 48 hrs by CellTiter-Blue assay; assay type: functional; details: OVCAR-3, 48 h, read-out: LC50 (the source's name); in short: as §1
# OVCAR-4 = assay: Antiproliferative activity against human OVCAR4 cells assessed as reduction in cell viability after 48 hrs by CellTiter-Blue assay; assay type: functional; details: OVCAR-4, 48 h, read-out: LC50 (the source's name); in short: as §1
# 786-0 = assay: Antiproliferative activity against human 786-0 cells assessed as reduction in cell viability after 48 hrs by CellTiter-Blue assay; assay type: functional; details: 786-0, 48 h, read-out: LC50 (the source's name); in short: as §1
# RXF 393 = assay: Antiproliferative activity against human RXF393 cells assessed as reduction in cell viability after 48 hrs by CellTiter-Blue assay; assay type: functional; details: RXF 393, 48 h, read-out: LC50 (the source's name); in short: as §1
# MDA-MB-468 = assay: Antiproliferative activity against human MDA-MB-468 cells assessed as reduction in cell viability after 48 hrs by CellTiter-Blue assay; assay type: functional; details: MDA-MB-468, 48 h, read-out: LC50 (the source's name); in short: as §1
# MOLM-14 = assay: Antiproliferative activity agaisnt human MOLM14 cells expressing wild type p53/FLT3-ITD mutant assessed as cell death at 10 uM after 48 hrs by CellTiter-blue assay; assay type: functional, cell-based
# HL-60 [3] = assay: Effect on XIAP protein degradation in p53 null human HL60 cells harboring wild type FLT3 at 50 to 200 nM after 24 hrs by Western blot analysis; assay type: functional, cell-based
# In short: (§3)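 Cells (1,500,000 per well) grown 12 h, then drug-treated as specified. Lysed in RIPA buffer, sonicated, centrifuged, protein normalized by BCA. Run on 4–12% Bis-Tris gels in MES, transferred, probed overnight at 4 °C with primary antibodies at 1/1000. Actin served as reference for LC3-II quantitation.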
# HL-60 [4] = assay: Effect on c-Flip protein degradation in p53 null human HL60 cells harboring wild type FLT3 at 50 to 200 nM after 24 hrs by Western blot analysis; assay type: functional, cell-based; in short: as §3
# MV4-11 [5] = assay: Induction of apoptosis in human MV4-11 cells assessed as cell death at 200 nM after 24 hrs in presence of 50 uM z-VAD by CellTiter-blue dye based spectrophotometric analysis; assay type: functional
# In short: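 MV4-11 cells grown 12 h, then given 200 nM test agent alone or with z-VAD, chloroquine (5 μM) or wortmannin (100 nM) for 24 h. Viability by CellTiter-Blue (0.125 mg/mL, 2–4 h), resorufin fluorescence 560/590 nm, compared with t = 0 wells; n = 3.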
# MV4-11 [6] = assay: Induction of apoptosis in human MV4-11 cells assessed as cleavage of pro caspase 3 at 200 nM after 24 hrs in presence of 50 uM z-VAD by Western blot analysis; assay type: functional, cell-based; in short: as §3
smiles,measurement,setting,value
CCCNNC(=O)/C=C/c1ccc(CNCCc2c(C)[nH]c3ccccc23)cc1.O=C(O)C(F)(F)F,t1/2,[1],15.2 h
same,IC50,Histone deacetylase 8,1.76 µM
same,IC50,Histone deacetylase 4,> 10 µM
same,inhibition,[2],inactive
same,CC50,HL-60(TB),> 10 µM
same,CC50,HOP-62,> 10 µM
same,CC50,HT-29,> 10 µM
same,CC50,SNB-19,> 10 µM
same,CC50,SNB-75,> 10 µM
same,CC50,UACC-62,0.589 µM
same,CC50,OVCAR-3,> 10 µM
same,CC50,OVCAR-4,> 10 µM
same,CC50,786-0,> 10 µM
same,CC50,RXF 393,0.666 µM
same,CC50,MDA-MB-468,> 10 µM
same,Activity,MOLM-14,Active
same,Activity,HL-60 [3],Active
same,Activity,HL-60 [4],Active
same,Activity,MV4-11 [5],inactive
same,Activity,MV4-11 [6],inactive
